# Experimental data reported in paper PMC8213225 (Science Advances, 2021).
# What was measured:
# [1] = system: SPOP-53BP1 interaction; experiment: Co-IP of SPOP-53BP1 interaction in 293T cells with kinase inhibitors and IR; type: cell-based; conditions: IR for 1 hour
# How it was run: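 293T cells (DMEM, 10% FBS) transiently transfected with tagged constructs by lipofection, pretreated with kinase inhibitors (DMSO vehicle), then irradiated and harvested 1 h later. Lysed in BC100 buffer 24 h post-transfection; FLAG-tagged proteins pulled down on anti-FLAG M2 agarose, HA-tagged with anti-HA plus protein A/G beads, overnight at 4°C. Immunoblot on nitrocellulose with ECL detection.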
# [2] = system: SPOP-53BP1 interaction; experiment: Co-IP of SPOP-53BP1 interaction after DNA damage; type: cell-based; conditions: DNA damage by CPT
# [3] = system: BPH1 cells; experiment: Karyotype analysis, chromosome breaks; type: cell-based; conditions: SPOP F133V-expressing BPH1 cells, CPT 1 μM for 24 hours; largely reversed by 53BP1 co-KO
# [4] = system: 53BP1 FFR polyubiquitination; experiment: In vivo ubiquitination assay of 53BP1 FFR; type: cell-based; conditions: CPT treatment, fig. S2H
# [5] = system: 53BP1 polyubiquitination; experiment: In vivo ubiquitination assay of 53BP1; type: cell-based; conditions: CPT treatment, fig. S2E
# [6] = system: 53BP1; experiment: Immunodepletion of PC-3 lysate with 53BP1 antibody; type: binding; conditions: IR 4 Gy, 1 hour, immunodepleted five times
# How it was run: (§1)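 PC-3 cells were grown in RPMI with 10% FBS, irradiated (4 Gy), and lysed 1 h later. Lysate was immunodepleted five times with antibody to L3MBTL1 or to 53BP1, with preimmune sera as control. Read-out was Western blot: SDS-PAGE, transfer to nitrocellulose, blocking in TBS (pH 7.4) with 5% nonfat milk and 0.1% Tween 20, primary antibody overnight at 4°C, secondary 1 h at room temperature.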
# [7] = system: L3MBTL1; experiment: Immunodepletion of PC-3 lysate with L3MBTL1 antibody; type: binding; conditions: IR 4 Gy, 1 hour, immunodepleted five times
# How it was run: as §1
# [8] = target: SPOP MATH domain (residues 28 to 164) D140G (human, UniProt O43791 28-164, D140G); experiment: crystal structure
# Chain of SPOP MATH domain (residues 28 to 164) D140G (O43791 28-164 D140G): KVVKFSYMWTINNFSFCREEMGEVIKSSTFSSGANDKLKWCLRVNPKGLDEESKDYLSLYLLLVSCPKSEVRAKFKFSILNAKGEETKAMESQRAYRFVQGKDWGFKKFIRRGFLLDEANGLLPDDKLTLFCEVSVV
molecule,measurement,setting,value
O=c1cc(-c2cccc3c2Sc2ccccc2S3)oc(N2CCOCC2)c1 [ATM kinase inhibitor],effect on SPOP-53BP1 interaction,[1],attenuated the SPOP-53BP1 interaction
"CC[C@@]1(O)C(=O)OCc2c1cc1n(c2=O)Cc2cc3ccccc3nc2-1 [CPT, camptothecin]",effect on SPOP-53BP1 interaction,[2],markedly enhanced
same,number of intrachromosomal breaks per cell,[3],marked increase in the number of intrachromosomal breaks per cell
same,effect on SPOP-increased 53BP1 FFR polyubiquitination,[4],this effect was enhanced by CPT treatment
same,effect on SPOP-induced polyubiquitination of 53BP1,[5],enhanced SPOP-induced polyubiquitination of 53BP1
NPL4: valosin-containing protein/p97 cofactor NPL4,fraction of NPL4 bound to 53BP1,[6],approximately 10%
same,fraction of NPL4 bound to L3MBTL1,[7],approximately 33%
"PATPTASSSSSTTPT (peptide, UniProt Q12888 1636-1650, looked up) [53BP1 SBM synthetic peptide (residues 1636 to 1650)]",binding result,[8],binds
